An excerpt weighted towards active compounds, which were near 1.8% of everything screened.
NPY Y2 blocker: antagonists of human neuropeptide Y receptor Y2. NPY-Y2 expressing cells, antagonist mode. 140,000 compounds, 0.99% hits. inhibition, % at 2.7 µM
NPY Y1 blocker: NPY-Y1 (human) receptor antagonism. P25929. HEK293-CNG Y1 cells, membrane potential fluorescence; NPY at EC95, then isoproterenol. inhibition, % at 3.6 µM. 200,000 compounds, 1% hits. AID 1040;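 active = inhibition above the campaign mean inhibition of all tested compounds plus 3 SD, cut at about 20% in these data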
Target sequence (P25929 whole entry, looked up): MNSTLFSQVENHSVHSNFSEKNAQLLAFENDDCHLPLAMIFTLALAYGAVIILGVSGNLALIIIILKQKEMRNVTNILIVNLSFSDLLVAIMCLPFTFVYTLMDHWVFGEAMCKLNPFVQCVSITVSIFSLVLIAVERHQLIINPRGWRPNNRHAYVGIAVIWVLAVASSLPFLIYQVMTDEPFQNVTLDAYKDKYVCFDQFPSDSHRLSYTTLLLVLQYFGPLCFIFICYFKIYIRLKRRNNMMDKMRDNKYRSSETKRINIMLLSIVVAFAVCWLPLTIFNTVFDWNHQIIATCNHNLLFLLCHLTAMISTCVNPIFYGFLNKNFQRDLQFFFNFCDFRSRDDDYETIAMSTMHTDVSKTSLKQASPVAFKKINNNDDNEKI
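Material: Y1- and CNG-channel-expressing HEK293 cells / Probe or stimulus: NPY 25 nM then isoproterenol 1 µM plus Ro 20-1724 25 µM / Doses: 3.6 µM single dose, DMSO 0.4% / Schedule: compound incubation 1 h at room temperature, readout 45 min post-stimulation / Signal: membrane potential fluorescence / Benchmarks: isoproterenol-only wells as full block versus NPY-plus-isoproterenol wells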
NPY-Y1 PAM-ag: human NPY-Y1 potentiation or agonism, primary screen. P25929. NPY-Y1 expressing cells, potentiator/agonist activation. activation, % at 3.6 µM. 220,000 compounds, 0.37% hits. AID 1304; in the data active = activation above about 33%, passing the limit was not always enough;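 also: cells stimulated with NPY at EC10 then isoproterenol at EC100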
NPY-Y2 PAM-ag: human NPY-Y2 potentiation or agonism, primary screen. 220,000 compounds, 0.45% hits. P49146. cells expressing NPY-Y2, potentiator/agonist read-out. activation, % at 3.6 µM; in the data active = activation above about 27%;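 also: cells stimulated with NPY near EC25 plus isoproterenol at EC100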
NPY1 antag conf: human NPY-Y1 antagonism, confirmation | shares compounds with NPY Y1 blocker | HEK293-CNG NPY-Y1, membrane potential fluorescence, cAMP; NPY challenge against isoproterenol-raised cAMP | inhibition, % at 3.6 µM | 1,200 compounds, 21% hits | AID 1254; in the data active = inhibition above about 20%
NPY2 antag ctr: counter-screen for NPY-Y1 antagonists: human NPY-Y2 antagonism; shares compounds with NPY Y1 blocker; HEK293 NPY-Y2 CNG membrane potential fluorescence; cells given NPY, then isoproterenol; inhibition, % at 3.6 µM; 1,200 compounds, 28% hits; AID 1255
Hits are given with their value; i = inactive; nt = no result shown. Rule as the data show it, unless noted: active = inhibition above about 17%; inactive = the rest.

SMILES | NPY Y2 blocker | NPY Y1 blocker | NPY-Y1 PAM-ag | NPY-Y2 PAM-ag | NPY1 antag conf | NPY2 antag ctr
Fc1ccccc1CSc1nnc(-c2ccccc2)o1 | i | 29 | i | i | i | i
c1ccc(CN(Cc2ccccc2)c2nn[nH]n2)cc1 | nt | i | i | i | nt | nt
Cc1ccc(C(=O)CSc2cc(C)nc(SCC(=O)c3ccccc3)n2)cc1 | i | i | i | i | nt | nt
CC1CCc2c(nc3ncnn3c2NCCc2ccccc2F)C1 (stereo not given) | nt | i | i | i | nt | nt
C/C=C(/C)C(=O)O[C@@H]1c2c(ccc3ccc(=O)oc23)OC(C)(C)[C@@H]1OC(=O)/C(C)=C\C | i | 31 | i | i | i | i
O=C(c1ccc(S(=O)(=O)Nc2ccc(F)cc2)cc1)N1CCN(c2ccccn2)CC1 | nt | i | i | i | nt | nt
COc1cc2c(cc1NC(=O)c1cccnc1)CCCC2 | i | i | i | i | nt | nt
Nc1nc(NCc2ccco2)nc(Nc2cccc(F)c2)c1[N+](=O)[O-] | nt | nt | i | i | nt | nt
Cn1ccnc1C(=O)c1cc(SCC(=O)N2CCOCC2)nc2ccccc12 | nt | i | i | i | nt | nt
O=C(NCc1ccco1)c1nc(-c2ccc(F)cc2)no1 | nt | 24.4 | i | i | i | i
Cc1c(C(=O)OCC(C)C)[nH]c2c1C(=O)CC(c1cccs1)C2 (stereo not given) | i | 30 | i | i | i | 24
c1ccc(-c2ccccc2OCCOCCN2CCc3ccccc3C2)cc1 | nt | i | i | i | nt | nt
Cc1[nH]c(=O)c(C#N)cc1-c1ccccc1 | i | 26 | i | i | 20 | 38
COc1cc(Cn2c(-c3nonc3N)nc3ccccc32)ccc1C | i | 30 | i | i | i | 24
OCCNCc1cc(Br)ccc1OCc1ccc(Cl)cc1 | i | 24 | i | i | i | i
COc1cc(OC)c(OC)cc1CN1CCCC(C(=O)c2sccc2C)C1 (stereo not given) | nt | nt | i | i | nt | nt
O=C(O)c1cc(-c2ccccc2)n(-c2ccccc2)n1 | i | 24 | i | i | i | i
OCCN(/C=N/c1nc(-c2ccc(Br)cc2)cs1)CCO | i | i | i | i | nt | nt
C/C(=N\Nc1nc2ccccc2s1)c1ccc(Br)s1 | nt | 31 | i | i | i | 20
COc1ccc(NC(=O)c2cc(=O)[nH]c(=O)[nH]2)cc1S(=O)(=O)Nc1ccccc1Cl | nt | i | i | i | nt | nt
CC1c2ccccc2SC(CCCN(C)C)c2ccccc21 (stereo not given) | i | i | i | i | nt | nt
CCC1(C)Cc2ccccc2-c2[nH][nH]c(=O)c21 (stereo not given) | nt | 55 | i | i | i | i
COc1ccc(OC)c(NS(=O)(=O)c2ccc(N3CCCC3=O)cc2)c1 | i | 44 | i | i | i | i
CN1Cc2cc(C(=O)c3cc(Cl)cc(CSc4ncccn4)c3O)cnc2NC1=O | i | 21 | i | i | i | i
CCCCCCC(=O)Nc1nc(C)c(-c2csc(Nc3ccccc3OC)n2)s1 | i | 32 | i | i | i | i
SMILES | NPY Y2 blocker | NPY Y1 blocker | NPY-Y1 PAM-ag | NPY-Y2 PAM-ag | NPY1 antag conf | NPY2 antag ctr
O=C(NCCc1ccc(Cl)cc1)C1CCN(S(=O)(=O)c2ccc(Br)s2)CC1 | nt | i | i | i | nt | nt
Clc1cccc(Cl)c1CSc1nnc(/C=C/c2ccccc2)o1 | i | 23 | i | i | i | i
OC(COc1ccc(CNCCc2ccc(C(F)(F)F)cc2)cc1)CN1CCCCC1 (stereo not given) | nt | 25 | i | i | i | 18
NC(=O)CC[C@H](NC(=O)c1ccc(F)cc1)C(=O)OCC(=O)NCc1ccc(F)cc1 | nt | i | i | i | nt | nt
Cc1ccc(C)c(N2CCN(c3ccncc3N)CC2)c1 | nt | nt | i | i | nt | nt
CCOC(=O)C(CO)(NC(C)=O)C(=O)OCC | i | 25.4 | i | i | i | i
Cn1nc(C(=O)Nc2cccc(C(F)(F)F)c2)c2ccccc2c1=O | i | 29 | i | i | i | i
O=C(NC(NC(=S)Nc1cccc(C(=O)O)c1)C(Cl)(Cl)Cl)OCc1ccccc1 (stereo not given) | i | i | i | i | nt | nt
COc1cccc(NC(=O)c2cc(-c3ccncc3)nc3c(C)cc(C)cc23)c1 | nt | 22 | i | i | 28 | 29
O=C1CSC(c2ccccn2)N1c1ccc(F)cc1F (stereo not given) | nt | i | i | i | nt | nt
Cc1nnc(SC(C)C(=O)Nc2ccc(Cl)cn2)n1Cc1ccccc1 (stereo not given) | i | i | i | i | nt | nt
Nc1nc(N2CCN(C/C=C/c3ccccc3)CC2)nc2ccccc12 | i | 22 | i | i | i | i
N/C(=N\OC(=O)Cc1cccs1)c1ccc([N+](=O)[O-])cc1 | i | 24 | i | i | i | i
COc1ccc(CNc2nc3ccccc3n2CCN2CCCCC2)cc1 | nt | i | i | i | nt | nt
COc1ccc(NS(=O)(=O)c2cc(NC(=O)c3nc4nc(C)cc(C)n4n3)ccc2C)cc1 | nt | i | i | i | nt | nt
COc1ccc(CN(CC2CCCO2)C(=O)c2cc3ccccc3oc2=O)cc1 (stereo not given) | nt | 37 | i | i | i | i
CC1CCN(CCCNC(=O)c2cn(C)c3ccc(S(=O)(=O)N4CCCC4)cc3c2=O)CC1 | i | 28 | i | i | i | i
C=C(C)CNC(=S)NN=C1c2ccccc2-c2ccccc21 | nt | 32.8 | i | i | 35.9 | 69.3
COc1ccc(C2=NOC(C(=O)NCc3ccccc3)C2)cc1 (stereo not given) | i | 29.0 | i | i | i | 19.3
CSc1ncccc1C(=O)NC(C)C1CC2CCC1C2 (stereo not given) | nt | i | i | i | nt | nt
COc1ccc(N/N=C(\C=N\O)C(=O)c2ccc(OC)cc2)cc1 | i | 32 | i | i | i | i
O=C(CSc1cccc2cccnc12)N/N=C/c1ccc(O)cc1 | nt | nt | i | i | nt | nt
CCn1c2ccccc2c2cc(NC(=O)c3cc(OC)c(OC)c(OC)c3)ccc21 | i | 35 | i | i | i | i
COc1ccccc1CNC(=O)C(NS(=O)(=O)c1cccc2nsnc12)C(C)C (stereo not given) | nt | nt | i | i | nt | nt
O=C(NCc1cccs1)C1CC(c2ccc(Cl)c(Cl)c2)=NO1 (stereo not given) | nt | 23.5 | i | i | i | 28.8
SMILES | NPY Y2 blocker | NPY Y1 blocker | NPY-Y1 PAM-ag | NPY-Y2 PAM-ag | NPY1 antag conf | NPY2 antag ctr
Oc1ccc(Nc2nc(N3CCCC3)c3ccccc3n2)cc1 | i | i | i | i | nt | nt
O=C(NCCN1CCOCC1)c1cc(-c2ccco2)on1 | i | 21 | i | i | i | i
CC(C)(C)C(=O)O/N=C(\N)c1ccc(-c2csnn2)cc1 | nt | nt | i | i | nt | nt
CCOc1nc(-c2ccccc2O)nc2ccccc12 | i | i | i | i | nt | nt
Cc1cc(C)cc(-n2c(C)nc3cc(C(=O)O)ccc32)c1 | nt | i | i | i | nt | nt
Cc1sc(-c2ccccn2)nc1OC(=O)c1ccc(Cl)c(Cl)c1 | i | i | i | i | nt | nt
Cc1ccsc1C(=O)C1CCCN(Cc2cc(F)ccc2-n2cccn2)C1 (stereo not given) | nt | 30 | i | i | i | i
C/C(CC(=O)Nc1c(C)cc(C)cc1C)=N\NC(=O)c1cnccn1 | i | i | i | i | nt | nt
